# NR2E3 ag-1 = agonists of human NR2E3 nuclear receptor; AID 602229; inhibition of corepressor binding, % at 3.98 µM; hit rate 0.35% among 360,000; CHO-S Gal4-NCOR/VP16-NR2E3 two-hybrid, luciferase;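 active = inhibition above the mean of all tested compounds plus 3 SD, cut at about 70% in these data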;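 note: 0% = DMSO with NR2E3 transfected cells and 100% = cells lacking NR2E3 construct; higher means lower luciferase signal from less NR2E3 corepressor binding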
# rCAG RNA binder = r(CAG) repeat RNA binding | TO-PRO-1 dye displacement fluorescence | inhibition, % at 3 µM | hit rate 1.3% among 370,000 | AID 651821;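 active = inhibition above the plate cutoff, the mean of all test compounds on that plate plus 3 SD, cut at about 35% in these data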;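 note: 0% = DMSO alone and 100% = 100 µM mitoxantrone as full dye displacement; higher means more dye released from RNA so lower well fluorescence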
# NR2E3 ag-2 = activates human photoreceptor nuclear receptor NR2E3. GST-NR2E3/biotin-RetCOR TR-FRET, 1536-well. Q9Y5X4. inhibition of corepressor binding, % at 4.78 µM. hit rate 0.12% among 320,000. AID 2300;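 active = percent inhibition above the cutoff of mean plus 3 SD of all tested compounds, set per screening campaign, cut at about 20% in these data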;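 note: 0% = DMSO wells and 100% = biotin wells as full block of FRET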
#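 Material: NR2E3–RetCOR corepressor complex / Incubation: Compound–protein incubation for 5 h at 4 °C / Dosing: compound at 4.8 µM, single dose / Detection: time-resolved FRET / Benchmarks: high control biotin, low control 0.6% DMSO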
# Rev-erbA mod = modulates human Rev-erb alpha binding to DNA. P20393. hit rate 0.79% among 370,000. activity, % at 10 µM. Rev-erbα–FITC-DNA binding, fluorescence polarization, 90 min;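 active = activity above about 14%, limit read from the data; passing the limit was not always enough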;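 note: 0% = DMSO wells with 35 nM protein and 100% = DMSO wells with 750 nM protein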
# Target sequence (P20393 whole entry, looked up): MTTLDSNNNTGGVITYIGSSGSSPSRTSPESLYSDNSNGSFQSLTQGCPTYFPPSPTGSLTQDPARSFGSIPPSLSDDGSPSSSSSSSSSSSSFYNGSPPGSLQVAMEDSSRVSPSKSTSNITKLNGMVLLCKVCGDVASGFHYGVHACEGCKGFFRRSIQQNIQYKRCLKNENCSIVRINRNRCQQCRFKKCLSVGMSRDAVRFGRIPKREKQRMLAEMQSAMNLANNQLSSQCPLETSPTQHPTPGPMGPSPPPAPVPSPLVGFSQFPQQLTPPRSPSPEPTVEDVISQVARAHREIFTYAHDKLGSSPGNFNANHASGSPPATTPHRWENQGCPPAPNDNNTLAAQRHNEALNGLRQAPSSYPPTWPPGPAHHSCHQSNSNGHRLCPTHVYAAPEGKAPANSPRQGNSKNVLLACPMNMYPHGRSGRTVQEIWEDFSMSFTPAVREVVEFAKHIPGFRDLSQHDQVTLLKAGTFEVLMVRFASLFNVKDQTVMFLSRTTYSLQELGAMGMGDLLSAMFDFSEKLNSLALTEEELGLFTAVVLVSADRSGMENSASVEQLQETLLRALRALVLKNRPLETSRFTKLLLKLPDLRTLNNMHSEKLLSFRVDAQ
# PG9 Ab binder = PG9 antibody binding by small molecule | AID 624416 | inhibition, % at 6.7 µM | hit rate 0.43% among 360,000 | TR-FRET gp120-PG9 antibody binding; in the data active = inhibition above about 8.5%
# rCAG bind conf = r(CAG) RNA repeat binding, confirmation; shares compounds with rCAG RNA binder; TO-PRO-1 dye displacement fluorescence; inhibition, % at 3 µM; hit rate 70% among 4,300; AID 652065;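 active = inhibition above a per-plate cutoff, the mean inhibition of sample wells plus 3 SD, cut at about 35% in these data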;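 note: loss of TO-PRO-1 fluorescence as compound displaces dye from 1x1 AA loop RNA; 0% = DMSO only wells and 100% = 100 µM mitoxantrone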
# dCAG dye counter = DNA CAG dye complex inhibition counter-screen; inhibition, % at 3 µM; d(CAG) DNA oligo TO-PRO-1 dye displacement, fluorescence; hit rate 94% among 4,300; shares compounds with rCAG RNA binder;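 active = inhibition above its plate's cutoff, the mean test-well inhibition plus 3 SD, cut at about 4.8% in these data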;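 note: 0% = DNA dye mix with DMSO and 100% = 100 µM mitoxantrone; hits displace the dye from DNA and so lower well fluorescence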
# The depositor's hits bear a star; · = no result shown. Hits are enriched below; roughly 2.6% of the tested compounds scored in any of these assays.
SMILES,NR2E3 ag-1,rCAG RNA binder,NR2E3 ag-2,Rev-erbA mod,PG9 Ab binder,rCAG bind conf,dCAG dye counter
CCn1c(SCC(=O)Nc2ccc(S(=O)(=O)Nc3cc(C)nc(C)n3)cc2)nc2sc(C)c(C)c2c1=O,·,53*,·,-8,·,34,11*
CCCSc1nnc(N2C(=O)C(O)=C(C(=O)c3ccco3)C2c2ccccc2F)s1 (stereo not given),-52,48*,5,1,3,41*,11*
CC(C)(C)n1nc(C2CC2)cc1NC(=O)Nc1ccccc1,·,1,·,-4,1,·,·
O=C(CN1C(=O)C2CC=CCC2C1=O)Nc1nnc(C2CC2)s1 (stereo not given),-6,6,-1,2,-1,·,·
CN(c1ccc(F)cc1)S(=O)(=O)c1ccc(Cl)c(C(=O)Nc2ccc3c(c2)CCC3)c1,-13,7,1,7,-2,·,·
O=C(O)c1ccccc1NS(=O)(=O)c1ccc(NN=Cc2ccccc2F)c([N+](=O)[O-])c1,-15,84*,·,1,1,92*,72*
CCCCn1cnc2c(=O)[nH]ccc21,·,2,·,-2,·,·,·
CCNC1=C(Cl)C(=O)c2ccccc2C1=O,-34,1,-6,12,-10,·,·
C=CCN1c2ccc(Br)cc2C(=O)CS1(=O)=O,-31,66*,3,1,-3,10,6.3*
O=C(NNc1ccccc1)C(=O)NNS(=O)(=O)c1ccc(CCCl)cc1,39,6,0,-6,-3,·,·
COc1ccc(OC)c(/C=C2\SC(=S)N(C(C(=O)O)c3ccccc3)C2=O)c1 (stereo not given),9,55*,-1,-3,-2,77*,44*
COc1ccc(/C=C2\SC(=Nc3ccccc3Cl)NC2=O)c(OC)c1,-30,39*,·,-5,0,46*,13*
Cc1cc(NS(=O)(=O)c2ccc(NC(=O)CSc3nc4sc(C)c(C)c4c(=O)n3Cc3ccco3)cc2)nc(C)n1,·,68*,·,-3,·,63*,27*
COc1cc(CCC(=O)Nc2cc(S(=O)(=O)N3CCOCC3)ccc2OC(C)C)cc(OC)c1OC,-11,1,·,4,1,·,·
CCc1cccc(NC(=O)C2CCN(S(=O)(=O)c3ccc4[nH]c(=O)ccc4c3)CC2)c1,6,8,1,5,4,·,·
Cc1c(C(=O)NNC(=S)Nc2cccc(Cl)c2)nnn1-c1ccccc1,-133,45*,0,2,0,44*,14*
O=C(CCN1CCCCC1)N1CCc2c([nH]c3ccccc23)C1c1cccnc1 (stereo not given),-20,2,·,0,1,·,·
Cc1ccc(C)c(NC(=O)NNC(=O)c2cc3ccccc3cc2O)c1,-38,35*,6,-7,0,28,9.0*
O=S(=O)([O][Al])OC[C@H]1O[C@@](COS(=O)(=O)[O][Al])(O[C@H]2O[C@H](COS(=O)(=O)[O][Al])[C@@H](OS(=O)(=O)[O][Al])[C@H](OS(=O)(=O)[O][Al])[C@H]2OS(=O)(=O)[O][Al])[C@@H](OS(=O)(=O)[O][Al])[C@@H]1OS(=O)(=O)[O][Al],·,·,·,-1,·,·,·
N#CCc1nc(C(c2ccccc2)c2ccccc2)no1,-9,40*,0,1,0,17,8.0*
CCc1cccc(C)c1NC(=O)CSc1nc(-c2ccccc2F)nc2nc[nH]c12,-7,-3,-14,2,2,·,·
O=C(O)C1=CC[C@@H](c2ccc(Cl)cc2)N(S(=O)(=O)c2ccc(Cl)cc2)[C@H]1c1cccc(Cl)c1,22,14,5,2,0,·,·
Cc1ccccc1CN1[C@@H](C)[C@H](c2ccccc2)Oc2cccc(NCC(C)C)c2S1(=O)=O,·,5,·,-1,1,·,·
COc1cc(C)ccc1S(=O)(=O)NC(=O)C1(C)CCN1C(=O)Cc1ccc(C(C)(C)C)cc1 (stereo not given),1,28,·,-2,1,·,·
Cc1[nH]c(=O)nc(SCc2ccc(Cl)c(Cl)c2)c1C#N,-13,38*,2,-7,-2,30,7.2*
SMILES,NR2E3 ag-1,rCAG RNA binder,NR2E3 ag-2,Rev-erbA mod,PG9 Ab binder,rCAG bind conf,dCAG dye counter
C[C@H](CO)N1C[C@H](C)[C@@H](CN(C)Cc2ccc3c(c2)OCCN3C)OCc2cnnn2CCCC1=O,-11,0,·,0,-1,·,·
CCOCCCNc1ncnc2c1[nH]c1ccccc12,20,2,3,-2,1,·,·
O=c1oc2c(-c3ccc([N+](=O)[O-])cc3)cc(O)cc2s1,-13,40*,3,-3,1,9,7.7*
N#Cc1cccc(NC(=O)CSc2sc3c(O)cc(=O)[nH]c3c2C#N)c1,-29,47*,-5,-1,0,19,7.3*
O=C(CCN1C(=O)S/C(=C/c2ccccc2)C1=O)Nc1ccc(C(=O)O)c(O)c1,-13,63*,2,8,-1,41*,15*
Cc1[nH]n(-c2ccccc2)c(=O)c1N=Nc1ccccc1O,-43,40*,·,4,-2,27,13*
COC(=O)C1=CN(c2ccc3c(c2)OCO3)C(N)=C(C#N)C1c1cccc(F)c1 (stereo not given),·,4,·,0,1,·,·
CCc1nnc(NS(=O)(=O)c2ccc(NC(=O)c3cccc(Br)c3)cc2)s1,15,73*,1,-1,1,53*,19*
O=C(COC(=O)c1cc(S(=O)(=O)Nc2ccccc2Cl)ccc1O)Nc1nc2ccccc2s1,-20,43*,·,3,1,69*,31*
NC(=O)c1ccccc1NS(=O)(=O)c1ccc(F)cc1,-26,3,1,-6,-1,·,·
COc1ccc(NC(C)=O)cc1NC(=O)C1CCN(C(=O)Nc2ccccc2)CC1,-3,-3,2,1,2,·,·
Cc1cccc(C(=O)N2CCC[C@H]2C(=O)N2CCC[C@H]2C(=O)NCc2ccncc2)c1,-30,2,·,0,-1,·,·
C[C@H](CO)N1C[C@H](C)[C@H](CN(C)C(=O)C2CCCCC2)OCc2cnnn2CCCC1=O,·,3,·,-6,2,·,·
COC(=O)[C@]12C[C@H](CC(=O)NCc3cccc4ccccc34)C(=O)N(Cc3ccc4c(c3)OCO4)C1=C[C@H](C(C)(C)C)O[C@@H]2C,·,7,·,5,-1,·,·
CCOC(=O)c1sc2nc3c(SCC(=O)O)cc(C(=O)c4cc(F)ccc4O)cn3c(=O)c2c1C,-29,28,-1,-10,-1,·,·
O=C(CCN1C(=O)S/C(=C\c2ccc(Cl)cc2)C1=O)Nc1ccc(C(=O)O)cc1,-20,-1,2,1,-4,·,·
Cn1nc(CC(=O)NC2CCCCCCCCCCC2)c2ccccc2c1=O,-11,-4,-5,-5,0,·,·
CN=c1scc(-c2cccs2)n1/N=C/c1ccc(O)c(O)c1O,-143,61*,1,0,-3,54*,25*
